In ChEMBL document CHEMBL1141258, “Prismatomerin, a new iridoid from Prismatomeris tetrandra. Structure elucidation, determination of absolute configuration, and cytotoxicity” (J Nat Prod, 2007):
Activity calls are given as the source filed them. The calls are words filed in the database; no cut-off is given here.

How the values were obtained:
K562 = assay: Growth inhibition of human K562 cells after 48 hrs by SRB assay; format: functional; conditions: K562, 48 h
Method in brief: (§1)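 NCI 60 human tumour cell line in vitro anticancer screen, run at NCI. Compound tested at a minimum of five concentrations in 10-fold dilutions per cell line.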

COLO 205 = assay: Growth inhibition of human COLO205 cells after 48 hrs by SRB assay; format: functional; conditions: COLO 205, 48 h; method in brief: as §1
SNB-19 = assay: Growth inhibition of human SNB19 cells after 48 hrs by SRB assay; format: functional; conditions: SNB-19, 48 h
Method in brief: (§2)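 Run at NCI in the 60-human-tumor-cell-line anticancer screen. Each compound was tested at a minimum of five concentrations at 10-fold dilutions.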

HOP-62 = assay: Growth inhibition of human HOP62 cells after 48 hrs by SRB assay; format: functional; conditions: HOP-62, 48 h; method in brief: as §2
BT-549 = assay: Growth inhibition of human BT549 cells after 48 hrs by SRB assay; format: functional; method in brief: as §2
SN12C = assay: Growth inhibition of human SN12C cells after 48 hrs by SRB assay; format: functional; method in brief: as §2
EKVX = assay: Growth inhibition of human EKVX cells after 48 hrs by SRB assay; format: functional; method in brief: as §1
M14 = assay: Growth inhibition of human M14 cells after 48 hrs by SRB assay; format: functional; method in brief: as §2
MOLT-4 = assay: Growth inhibition of human MOLT4 cells after 48 hrs by SRB assay; format: functional; conditions: MOLT-4, 48 h; method in brief: as §2
MCF7 = assay: Growth inhibition of human MCF7 cells after 48 hrs by SRB assay; format: functional; conditions: MCF7, 48 h; method in brief: as §2
L929 = assay: Antiproliferative activity against mouse L929 cells after 5 days by SRB assay; format: cell-based; conditions: L929, 120 h
SK-MEL-28 = assay: Growth inhibition of human SK-MEL28 cells after 48 hrs by SRB assay; format: functional; conditions: SK-MEL-28, 48 h; method in brief: as §1
HT-29 = assay: Growth inhibition of human HT29 cells after 48 hrs by SRB assay; format: functional; conditions: HT-29, 48 h; method in brief: as §1
DU-145 = assay: Growth inhibition of human DU145 cells after 48 hrs by SRB assay; format: functional; method in brief: as §2
TK-10 = assay: Growth inhibition of human TK10 cells after 48 hrs by SRB assay; format: functional; conditions: TK-10, 48 h; method in brief: as §1
UACC-62 = assay: Growth inhibition of human UACC62 cells after 48 hrs by SRB assay; format: functional; conditions: UACC-62, 48 h; method in brief: as §1
IGROV-1 = assay: Growth inhibition of human IGROV1 cells after 48 hrs by SRB assay; format: functional; conditions: IGROV-1, 48 h, read-out: Log LC50 (the source's name) (converted); method in brief: as §2
U-251 = assay: Growth inhibition of human U251 cells after 48 hrs by SRB assay; format: functional; conditions: U-251, 48 h; method in brief: as §2
SF-268 = assay: Growth inhibition of human SF268 cells after 48 hrs by SRB assay; format: functional; conditions: SF-268, 48 h; method in brief: as §2
[1] = Antiproliferative activity against human KB31 cells after 5 days by MTT assay; conditions: KB 3-1, 120 h
OVCAR-8 = assay: Growth inhibition of human OVACAR8 cells after 48 hrs by SRB assay; format: functional; conditions: OVCAR-8, 48 h; method in brief: as §2
ACHN = assay: Growth inhibition of human ACHN cells after 48 hrs by SRB assay; format: functional; method in brief: as §1
NCI/ADR-RES = assay: Growth inhibition of human NCI/ADR-RES cells after 48 hrs by SRB assay; format: functional; method in brief: as §1
OVCAR-4 = assay: Growth inhibition of human OVACAR4 cells after 48 hrs by SRB assay; format: functional; conditions: OVCAR-4, 48 h; method in brief: as §2
UO-31 = assay: Growth inhibition of human UO31 cells after 48 hrs by SRB assay; format: functional; conditions: UO-31, 48 h; method in brief: as §1
[2] = read-out: Log LC50 (the source's name) (converted)

For `COC(=O)C1=CO[C@@H]2O[C@H]3/C(=C\c4ccc(O)cc4)C(=O)O[C@]34C=C[C@H]1[C@H]24` [PRISMATOMERIN], the GI50 (K562) was less than 10 nM, the CC50 (K562; [2]) was greater than 100000 nM and the GI50 (COLO 205) was 537 nM. The CC50 (COLO 205; [2]) was greater than 100000 nM, the GI50 (SNB-19) was 347 nM and the CC50 (SNB-19; [2]) was 26900 nM. The TGI (SNB-19; read-out: Log TGI (converted)) was 110000 nM, the GI50 (HOP-62) was 263 nM and the CC50 (HOP-62; [2]) was 2820 nM. The TGI (HOP-62; read-out: Log TGI (converted)) was 708 nM, the Activity (BT-549) was “inactive” and the GI50 (BT-549; BT-549, 48 h) was 151 nM. The GI50 (SN12C) was 174 nM, the CC50 (SN12C; [2]) was 813 nM and the TGI (SN12C; read-out: Log TGI (converted)) was 380 nM. For the same molecule, the GI50 (EKVX) was 355 nM, the CC50 (EKVX; [2]) was 40700 nM and the Activity (M14) was “inactive”. It also gave a GI50 (M14; M14, 48 h) of 162 nM, a GI50 (MOLT-4) of less than 10 nM and a GI50 (MCF7) of 120 nM. It also gave a CC50 (MCF7; [2]) greater than 100000 nM, a TGI (MCF7; read-out: Log TGI (converted)) of 1000 nM and an IC50 (L929) of 210 nM. For the same molecule, the GI50 (SK-MEL-28) was 316 nM, the CC50 (SK-MEL-28; [2]) was greater than 100000 nM and the GI50 (HT-29) was 107 nM. The CC50 (HT-29; [2]) was greater than 100000 nM, the Activity (DU-145) was “inactive” and the GI50 (DU-145; DU-145, 48 h) was 115 nM. The GI50 (TK-10) was 288 nM, the CC50 (TK-10; [2]) was 3980 nM and the GI50 (UACC-62) was 437 nM. For the same molecule, the CC50 (UACC-62; [2]) was 575 nM, the CC50 (IGROV-1) was 851 nM and the GI50 (U-251) was 295 nM. It also gave a CC50 (U-251; [2]) of 60300 nM, a TGI (U-251; read-out: Log TGI (converted)) of 955 nM and a GI50 (SF-268) of 263 nM. It also gave a CC50 (SF-268; [2]) of 63100 nM, a TGI (SF-268; read-out: Log TGI (converted)) of 759 nM and an IC50 [1] of 410 nM. The GI50 (OVCAR-8) was 174 nM, the CC50 (OVCAR-8; [2]) was 2240 nM and the TGI (OVCAR-8; read-out: Log TGI (converted)) was 501 nM. The GI50 (ACHN) was less than 10 nM, the CC50 (ACHN; [2]) was 2090 nM and the GI50 (NCI/ADR-RES) was 170 nM. It also gave a CC50 (NCI/ADR-RES; [2]) of 17400 nM, a GI50 (OVCAR-4) of 575 nM and a CC50 (OVCAR-4; [2]) greater than 100000 nM. The TGI (OVCAR-4; read-out: Log TGI (converted)) was 3470 nM, the GI50 (UO-31) was 120 nM and the CC50 (UO-31; [2]) was 813 nM.
